# Scp1 inh: inhibitors of human Scp-1 phosphatase; actives 0.88% (n = 340,000); inhibition, % at 20 µM; Q9GZU7; Recombinant Scp1, phosphopeptide, malachite green phosphate absorbance;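 active means inhibition above about 50% at 20 µM, limit read from the data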;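 further: plate controls were DMSO wells with enzyme for no effect and wells lacking enzyme for full effect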
# Target sequence (Q9GZU7 76-261 limits assumed): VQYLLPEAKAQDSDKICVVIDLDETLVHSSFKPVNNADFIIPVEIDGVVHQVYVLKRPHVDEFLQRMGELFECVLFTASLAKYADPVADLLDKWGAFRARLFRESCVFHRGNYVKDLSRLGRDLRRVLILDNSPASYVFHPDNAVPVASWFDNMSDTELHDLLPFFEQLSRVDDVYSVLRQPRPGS
#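 Test system: SCP-1 phosphatase catalytic domain, residues 76-261 | Compound dosing: One concentration, 20 µM, with 1.0% DMSO | Schedule: 45 min room-temperature reaction, 5 min colour, 30 min stabiliser | Detection: Absorbance at 630 nm | Read-out basis: % inhibition of SCP-1 phosphate liberation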
# Rpn11 inh: inhibitors of human proteasome Rpn11; AID 588493; human 26S proteasome, Ub4-pepOG fluorescence polarization; 20S core pre-blocked with epoxomicin; actives 0.59% (n = 360,000); inhibition, % at 20 µM; O00487;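 active means inhibition at 20 µM, scaled to each plate's controls, above about 33%, limit read from the data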
# SUMO1 PPI mod: alters human SUMO1 binding to SIM partners; AID 602429; inhibition, % at 20 µM; SUMO1 binding to a labelled peptide, TR-FRET, 1 h; actives 0.33% (n = 360,000); in the data active means inhibition above about 37%
# Target sequence (P63165 whole entry, looked up): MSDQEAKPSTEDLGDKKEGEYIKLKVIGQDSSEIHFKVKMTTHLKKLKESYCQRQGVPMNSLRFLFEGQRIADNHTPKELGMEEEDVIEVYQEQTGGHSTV
# LMPTP block: blocks human LMPTP phosphatase; AID 651560; actives 0.22% (n = 360,000); inhibition, % at 20 µM; P24666; recombinant LMPTP-A, OMFP fluorogenic substrate, fluorescence intensity;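 active means compounds that cut the enzyme signal by at least half of the control window in the single-dose screen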;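 further: plate controls were DMSO wells with enzyme plus substrate for no effect and substrate without enzyme for full effect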
# Target sequence (P24666 whole entry, looked up): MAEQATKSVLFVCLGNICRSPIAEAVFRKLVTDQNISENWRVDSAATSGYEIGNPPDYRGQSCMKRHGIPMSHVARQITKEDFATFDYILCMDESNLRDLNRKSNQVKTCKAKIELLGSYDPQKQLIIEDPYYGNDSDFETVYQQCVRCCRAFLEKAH
#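 material = LMPTP-A | quantity = 0.625 nM enzyme | reagent = OMFP substrate, 400 µM final | buffer or medium = Bis-Tris pH 6.0, DTT, detergent | detection = endpoint fluorescence intensity from OMFP dephosphorylation | dosing = single 20 µM dose | read-out basis = % inhibition relative to no-enzyme and uninhibited control wells | control set = no-enzyme and uninhibited controls | timing = 50 min at room temperature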
# DNMT1 block: inhibitors of human DNMT1. P26358. DNMT1 molecular beacon, Hinp1I cleavage, fluorescence. inhibition (reported as % activation of signal), % at 10 µM. actives 0.83% (n = 360,000). AID 588458; in the data active means inhibition above about 50%
# STEP inh: STEP (human) phosphatase inhibition; inhibition, % at 20 µM; actives 0.25% (n = 360,000); recombinant STEP, OMFP fluorogenic substrate, fluorescence; AID 588621; P54829;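 active means inhibition at 20 µM, scaled per plate between control wells, above about 37%, limit read from the data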;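 further: 0% = DMSO with enzyme and substrate and 100% = substrate only without enzyme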
#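 System: STEP phosphatase, cell-free reaction; Buffer or medium: Bis-Tris pH 6.0 buffer with DTT, detergent; Incubation: 20 min at room temperature, dark; Measured by: fluorescence, 480/540 nm.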
# Rpn11 inh conf: confirmation of human proteasome Rpn11 inhibitors | inhibition, % at 20 µM | purified human 26S proteasome, Ub4-pepOG fluorescence polarization; proteasome pretreated with epoxomicin | shares compounds with Rpn11 inh | actives 29% (n = 1,900)
# MMP-2 inh: blocks human MMP-2, flagging nonselective RPN11 hits. shares compounds with Rpn11 inh. recombinant MMP-2, FRET peptide cleavage fluorescence. inhibition, % at 20 µM. actives 4% (n = 1,900). AID 602330;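 further: human MMP-2 activated beforehand with APMA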
# Thrombin inh: counter-screen for RPN11 inhibitors: inhibition of bovine thrombin; shares compounds with Rpn11 inh; bovine thrombin cleavage of Ub4-pepOG, fluorescence polarization; inhibition, % at 20 µM; actives 13% (n = 1,900);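 active means mean inhibition at least 40% at 20 µM, or signal 3 deviations below plate average, so some actives read negative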;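 further: plate controls were thrombin with DMSO for no effect and buffer wells lacking thrombin for full effect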
# The depositor's hits bear a star; x = not tested or not shown; + = active, no number; ! = not active in a repeat. Compounds with a hit are over-represented: about 2.3% of the library has one in this group of screens. Unless noted, no stated cut-off is given here; in the data, active means inhibition above about 40%; inactive means the rest.
SMILES,Scp1 inh,Rpn11 inh,SUMO1 PPI mod,LMPTP block,DNMT1 block,STEP inh,Rpn11 inh conf,MMP-2 inh,Thrombin inh
COc1cc(/C=C(\C#N)C(=O)Nc2cc(C(F)(F)F)ccc2Cl)ccc1OCC(=O)Nc1cccc(C(F)(F)F)c1,0,80*,0,-2,13,0,59*,6,39
C/C=C(/C)C(=O)Nc1cccc(C2=NOC3(C2)C[C@H](C(N)=O)N(C(=O)c2ccc(Cl)cc2)C3)c1 (some centres undefined),-6,-1,4,2,-6,-1,x,x,x
CC(Oc1cccnc1[N+](=O)[O-])C(=O)Nc1ccc(Cl)cn1 (centres undefined),3,4,-22,0,0,0,x,x,x
CCCC(=O)Nc1ccc2nc(SCC(=O)N3CCCC3)sc2c1,-7,2,-2,-2,1,1,x,x,x
C/C=C/C(=O)Nc1cccc(C2=NOC3(C2)C[C@@H](C(N)=O)N(C(=O)c2cc([N+](=O)[O-])cc([N+](=O)[O-])c2C)C3)c1 (some centres undefined),2,-3,-28,-2,4,-3,x,x,x
COC(=O)c1ccc(NC(=O)CCN2CCN(c3ccccc3)CC2)cc1,-5,154*,4,-1,1,3,2,-17,-3
Cc1ccc(C2CC(=O)C=C(Nc3ccc(Cl)cc3)C2)cc1 (centres undefined),-5,85*,0,-1,-2,0,-6,-65,-15
COc1cc(OC)cc(-c2c(C#Cc3ccsc3)c3cc(-c4ccc(C(N)=O)cc4)ccc3n2C)c1,46,48*,5,3,-23,0,12,7,10
CCC(C)Sc1cc(-c2nc3cc(C)ccn3c2NC2CCCCC2)ccc1OC (centres undefined),11,85*,0,15,-10,1,8,-29,0
COc1cc(/C=C2\SC(=S)N(C(C(=O)O)c3ccccc3)C2=O)ccc1O (centres undefined),-12,81*,-18,0,-3,4,56*,-15,73*
CN(CC(=O)Nc1ccccc1C(=O)NC1CC1)Cc1cccs1,-10,-3,-2,-2,1,1,x,x,x
CCC1Oc2ccc(C)cc2N(CC(=O)NCC2CCCO2)C1=O (centres undefined),-5,0,-2,-1,1,0,x,x,x
C=CCc1cc(/C=C2/NC(=S)NC2=O)cc(OC)c1O,0,47*,-24,0,-5,2,32,8,22
Cc1csc2nc3cc(C(N)=O)ccc3c(=O)n12,-8,-2,-6,-1,6,-3,x,x,x
CC[n+]1c(/C=C(\C)OC)sc2ccccc21,-1,24,1,23,5,1,x,x,x
Cc1ccc(C(=O)NCCCNc2ccc(C(F)(F)F)cc2[N+](=O)[O-])cc1,-4,41*,0,-2,0,0,16,10,5
O=C(O)C(c1ccccc1)N1C(=O)/C(=C\c2ccc(O)c(O)c2)SC1=S (centres undefined),31,85*,-13,5,9,11,61*,31,48*
COc1ccc(CN2C(=O)c3ccccc3C2c2nnnn2-c2ccc3c(c2)OCCO3)cc1OC (centres undefined),x,x,-3,0,x,x,x,x,x
COc1ccc(NC(=O)c2nc(S(=O)(=O)Cc3cccc(C)c3)ncc2Cl)c(OC)c1,-9,41*,-6,0,-6,-1,27,-35,-9
N#C/C(=C\C=C\c1ccccc1)c1nc(-c2ccc3c(c2)OCO3)cs1,-8,-29,-11,2,4,-8,x,x,x
CCOc1ccc(NS(=O)(=O)c2ccc(NS(=O)(=O)c3ccccc3)cc2)cc1,-6,9,2,2,3,-2,x,x,x
CCN(CC)c1ccc(/C=C(\C#N)C(N)=O)cc1,3,57*,-26,3,9,0,29,-78,25
O=S(=O)(Nc1nc2ccccc2nc1Nc1cccc(S(=O)(=O)N2CCCCC2)c1)c1ccccc1,-14,-23,16,1,-29,-4,x,x,x
Clc1ccc(-c2nc(-c3ccncc3)no2)c(Cl)c1,-11,33,3,2,23,3,x,x,x
Cc1cc(=O)oc2cc(OCC(=O)N3CCC(C(N)=O)CC3)ccc12,12,-3,1,0,-3,-4,x,x,x
SMILES,Scp1 inh,Rpn11 inh,SUMO1 PPI mod,LMPTP block,DNMT1 block,STEP inh,Rpn11 inh conf,MMP-2 inh,Thrombin inh
CCOC(=O)NC(=O)/C(C#N)=C/c1ccc(N(C)C)cc1,-4,126*,-58,5,2,2,117*,-28,98*
Cc1c(N=C/C=C2/N(C)c3ccccc3C2(C)C)c(=O)n(-c2ccccc2)n1C,0,47*!,-13,-1,-2,-1,33,-8,30
COc1ccc(S(N)(=O)=O)cc1C(=O)OCC(=O)N1CCCC(C)C1 (centres undefined),-9,6,0,-2,4,-5,x,x,x
COc1cc(/C=C2\SC(=S)N(NS(=O)(=O)c3ccccc3)C2=O)ccc1O,60*,78*,-22,0,-3,0,50*,39,52*
Cn1c(=O)[nH]c(=O)c2cc(C(=O)c3cc(F)ccc3O)cnc21,-12,68*,-16,-1,-1,3,18,-22,25
O=S(=O)(c1ccc(Cl)cc1)N1CCc2ccccc21,-11,42*,-3,1,1,-1,147*,-45,132*
Nc1cc(=O)[nH]c(SCC(=O)N2N=C(c3ccc(Cl)cc3)CC2c2ccco2)n1 (centres undefined),3,44*,0,2,10,2,3,-40,-6
CCN1C(=O)CS/C1=C(\C#N)S(=O)(=O)c1ccccc1,-2,42*,1,-1,-3,0,34,16,23
COc1cccc(Cn2c(N)c(C#N)c3nc4ccccc4nc32)c1OC,6,38*,40*,9,40,2,34,-40,9
CCOC(=O)N1CCN(C(=O)CSc2nc3ccccc3c(=O)n2-c2ccccc2)CC1,-8,-1,2,-1,0,-6,x,x,x
NC(=O)c1cc(N2C(=O)C=CC2=O)ccc1Cl,3,5,1,-1,-10,-2,x,x,x
Cc1ccc(NC(=O)CSc2ncnc3ccccc23)cc1S(=O)(=O)N1CCCCCC1,6,43*,-6,4,-4,3,22,50*,-14
COc1cc(/C=C(\C#N)c2ccccn2)ccc1OCC(=O)Nc1c(Cl)cccc1Cl,-5,1,-1,1,46,2,x,x,x

# Screens deposited in PubChem by Sanford-Burnham Center for Chemical Genomics.
